# Measured values published in ChEMBL document CHEMBL4819096, “Antibacterial activity of noscapine analogs” (Bioorg Med Chem Lett, 2021).
# Activity calls are given as the source filed them. No cut-off for these calls is given here.
# What was measured:
# Hafnia alvei = experiment: Antibacterial activity against Ampicillin resistant Hafnia alvei O31 assessed as inhibition of bacterial growth measured after 16 to 20 hrs by two-fold serial microbroth dilution method; assay type: functional, organism-based; conditions: time 16-20 hrs
# How it was run: (§1)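 Broth microdilution MIC in LB and M9 medium. Inoculum adjusted to about 5 × 10⁵ cells/ml. Compound serially diluted twofold. Plates covered and incubated at 37 °C with shaking. OD600 read; MIC taken as the lowest concentration giving no growth after 16–20 h.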
# Bacillus subtilis = experiment: Antibacterial activity against Bacillus subtilis 3HM assessed as inhibition of bacterial growth measured after 16 to 20 hrs by two-fold serial microbroth dilution method; assay type: functional, organism-based; conditions: time 16-20 hrs
# How it was run: (§2)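 Broth microdilution in LB and M9 medium. Inoculum adjusted to about 5 × 10⁵ cells/ml. Compound diluted twofold serially in microplate wells, then plates covered and incubated at 37 °C with shaking. Growth read as OD600. MIC taken as the lowest concentration giving no growth after 16–20 h.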
# Candida albicans = experiment: Antibacterial activity against ampicillin/cefotaxime/tetracycline/ceftriaxone/fosfomycin-resistant Candida albicans 181210169-1 assessed as inhibition of fungal growth measured after 16 to 20 hrs by two-fold serial microbroth dilution method; assay type: functional, organism-based; conditions: time 16-20 hrs; how it was run: as §1
# Pseudomonas aeruginosa [1] = experiment: Antibacterial activity against Pseudomonas aeruginosa R42 assessed as inhibition of bacterial growth measured after 16 to 20 hrs by two-fold serial microbroth dilution method; assay type: functional, organism-based; conditions: time 16-20 hrs; how it was run: as §2
# Klebsiella oxytoca = experiment: Antibacterial activity against Klebsiella oxytoca R48 assessed as inhibition of bacterial growth measured after 16 to 20 hrs by two-fold serial microbroth dilution method; assay type: functional, organism-based; conditions: time 16-20 hrs; how it was run: as §2
# Escherichia coli [2] = experiment: Antibacterial activity against Escherichia coli assessed as inhibition of bacterial growth measured after 16 to 20 hrs by two-fold serial microbroth dilution method; assay type: functional; conditions: time 16-20 hrs; how it was run: as §2
# Proteus sp. = experiment: Antibacterial activity against ampicillin/cefotaxime/tetracycline/ceftriaxone/fosfomycin-resistant Proteus sp. O14 assessed as inhibition of bacterial growth measured after 16 to 20 hrs by two-fold serial microbroth dilution method; assay type: functional, organism-based; conditions: time 16-20 hrs; how it was run: as §1
# HEK293 [3] = experiment: Induction of cell cycle arrest in human HEK293 cells assessed as increase in accumulation of apoptotic cells at sub G1 phase at 14.9 uM after 24 hrs by propidium iodide staining based flow cytometry; conditions: hek293, 24 h
# How it was run: (§3)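 HEK293 cells exposed to compound or vehicle (0.1% DMSO), then harvested by centrifugation (400 × g, 5 min). Fixed/permeabilized in ice-cold 70% ethanol for 24 h at −20 °C, PBS-washed twice, treated with RNase A (0.5 mg/ml) for 5 min at room temperature, then PI (50 µg/ml) for 30 min. DNA content measured by flow cytometry on a linear scale. At least duplicate runs; mean ± S.E.M.; Wilcoxon test versus vehicle.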
# Citrobacter koseri = experiment: Antibacterial activity against Citrobacter koseri R38 assessed as inhibition of bacterial growth measured after 16 to 20 hrs by two-fold serial microbroth dilution method; assay type: functional, organism-based; conditions: time 16-20 hrs; how it was run: as §2
# Enterobacter cloacae = experiment: Antibacterial activity against ampicillin/cefotaxime/tetracycline/ceftriaxone-resistant Enterobacter cloacae O3 assessed as inhibition of bacterial growth measured after 16 to 20 hrs by two-fold serial microbroth dilution method; assay type: functional, organism-based; conditions: time 16-20 hrs; how it was run: as §1
# Staphylococcus aureus = experiment: Antibacterial activity against Fosfomycin resistant Staphylococcus aureus ATCC USA 206 assessed as inhibition of bacterial growth measured after 16 to 20 hrs by two-fold serial microbroth dilution method; assay type: functional, organism-based; conditions: time 16-20 hrs; how it was run: as §1
# Pseudomonas aeruginosa [4] = experiment: Antibacterial activity against ampicillin/cefotaxime-resistant Pseudomonas aeruginosa ATCC 27853 assessed as inhibition of bacterial growth measured after 16 to 20 hrs by two-fold serial microbroth dilution method; assay type: functional, organism-based; conditions: time 16-20 hrs; how it was run: as §1
# Klebsiella aerogenes = experiment: Antibacterial activity against Enterobacter aerogenes R41 assessed as inhibition of bacterial growth measured after 16 to 20 hrs by two-fold serial microbroth dilution method; assay type: functional, organism-based; conditions: time 16-20 hrs; how it was run: as §2
# Klebsiella pneumoniae = experiment: Antibacterial activity against ampicillin/fosfomycin-resistant Klebsiella pneumonia 181210171-2 assessed as inhibition of bacterial growth measured after 16 to 20 hrs by two-fold serial microbroth dilution method; assay type: functional, organism-based; conditions: time 16-20 hrs; how it was run: as §1
# Escherichia coli [5] = experiment: Antibacterial activity against Escherichia coli ATCC25922 assessed as inhibition of bacterial growth measured after 16 to 20 hrs by two-fold serial microbroth dilution method; assay type: functional, organism-based; conditions: ATCC 25922, time 16-20 hrs; how it was run: as §2
# Aeromonas = experiment: Antibacterial activity against Aeromonas sp. O9 assessed as inhibition of bacterial growth measured after 16 to 20 hrs by two-fold serial microbroth dilution method; assay type: functional, organism-based; conditions: time 16-20 hrs; how it was run: as §2
# Enterobacter = experiment: Antibacterial activity against Enterobacter sp. O54 assessed as inhibition of bacterial growth measured after 16 to 20 hrs by two-fold serial microbroth dilution method; assay type: functional, organism-based; conditions: time 16-20 hrs; how it was run: as §2
# Escherichia coli [6] = experiment: Antibacterial activity against ampicillin/cefotaxime/tetracycline/ceftriaxone-resistant Escherichia coli mx7 assessed as inhibition of bacterial growth measured after 16 to 20 hrs by two-fold serial microbroth dilution method; assay type: functional, organism-based; conditions: time 16-20 hrs; how it was run: as §1
# Proteus vulgaris = experiment: Antibacterial activity against Proteus vulgaris O41 assessed as inhibition of bacterial growth measured after 16 to 20 hrs by two-fold serial microbroth dilution method; assay type: functional, organism-based; conditions: time 16-20 hrs; how it was run: as §2
# HEK293 [7] = experiment: Induction of cell cycle arrest in human HEK293 cells assessed as increase in accumulation of cells at G2/M phase at 14.9 uM after 24 hrs by propidium iodide staining based flow cytometry; conditions: hek293, 24 h; how it was run: as §3
# [8] = Cytotoxicity against human HEK293 cells assessed as reduction in cell viability measured after 28 hrs by PrestoBlue reagent based fluorescence analysis
# How it was run: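 HEK293 cells seeded at 25*10³ per well in DMEM with 10% FBS, 2 mM L-Glu and 50 µg/ml gentamicin. Cells held 24 h at 37 °C, 5% CO2 before compound was added (final DMSO 0.1%), then incubated 28 h. Viability read by PrestoBlue fluorescence at 590 nm, expressed relative to 0.1% DMSO control (100%). CC50 derived by curve fitting.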
# Morganella morganii = experiment: Antibacterial activity against Morganella morganii R36 assessed as inhibition of bacterial growth measured after 16 to 20 hrs by two-fold serial microbroth dilution method; assay type: functional, organism-based; conditions: time 16-20 hrs; how it was run: as §2
# HEK293 [9] = experiment: Induction of cell cycle arrest in human HEK293 cells assessed as decrease in accumulation of cells at G1 phase at 14.9 uM measured after 24 hrs by propidium iodide staining based flow cytometry; conditions: hek293, 24 h; how it was run: as §3
# HEK293 [10] = experiment: Induction of cell cycle arrest in human HEK293 cells assessed as increase in accumulation of cells at S phase at 12.6 uM after 24 hrs by propidium iodide staining based flow cytometry; conditions: hek293, 24 h; how it was run: as §3
# HEK293 [11] = experiment: Induction of cell cycle arrest in human HEK293 cells assessed as increase in accumulation of apoptotic cells at sub G1 phase at 12.6 uM after 72 hrs by propidium iodide staining based flow cytometry; conditions: hek293, 72 h; how it was run: as §3
# HEK293 [12] = experiment: Induction of cell cycle arrest in human HEK293 cells assessed as increase in accumulation of cells at S phase at 71 uM after 24 hrs by propidium iodide staining based flow cytometry; conditions: hek293, 24 h
# How it was run: (§4)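 Cell-cycle profiling of HEK293 cells treated with compound or vehicle (0.1% DMSO). Cells harvested (400 × g, 5 min) and fixed in ice-cold 70% ethanol for 24 h at −20 °C. Washed in PBS, treated with RNase A (0.5 mg/ml, 5 min, room temperature), then stained with propidium iodide (50 µg/ml, 30 min). DNA content read by flow cytometry on a linear scale. At least duplicate; mean ± S.E.M.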
# [13] = Selectivity index, ratio of CC50 for human HEK293 cells to MIC for antibacterial activity against Escherichia coli; assay type: toxicity; conditions: read-out: Selectivity Index
# HEK293 [14] = experiment: Induction of cell cycle arrest in human HEK293 cells assessed as increase in accumulation of apoptotic cells at sub G1 phase at 71 uM measured after 48 hrs by propidium iodide staining based flow cytometry; conditions: hek293, 48 h; how it was run: as §4
Structure (SMILES),Activity (Hafnia alvei),Activity (Bacillus subtilis),Activity (Candida albicans),Activity (Pseudomonas aeruginosa [1]),Activity (Klebsiella oxytoca),MIC (Escherichia coli [2]) [µM],Activity (Proteus sp.),Activity (Citrobacter koseri),Activity (Enterobacter cloacae),Activity (Staphylococcus aureus),Activity (Pseudomonas aeruginosa [4]),Activity (Klebsiella aerogenes),Activity (Klebsiella pneumoniae),Activity (Escherichia coli [5]),Activity (Aeromonas),Activity (Enterobacter),Activity (Escherichia coli [6]),Activity (Proteus vulgaris),CC50 at 28 h [8] [µM],Activity (Morganella morganii),further results
COc1c2c(cc3c1C(CC(=O)/C=C/C1=C(C)CCCC1(C)C)[N+](C)(C)CC3)OCO2.[I-] (stereo not drawn),Active,Active,Active,Active,Active,22.6,inactive,inactive,Active,Active,inactive,Active,Active,Active,Active,inactive,Active,inactive,14.9,Active,Activity (HEK293 [3]): Toxic; Activity (HEK293 [7]): Toxic; Activity (HEK293 [9]): Toxic
CCCc1ccc(C(=O)CC2c3c(cc4c(c3OC)OCO4)CC[N+]2(C)C)cc1.[I-] (stereo not drawn),Active,Active,Active,Active,inactive,11.3,Active,inactive,Active,Active,inactive,Active,Active,Active,Active,Active,Active,Active,12.6,Active,Activity (HEK293 [10]): Toxic; Activity (HEK293 [11]): Toxic
COc1c2c(cc3c1C(CC(=O)c1ccc4c5c(cccc15)CC4)[N+](C)(C)CC3)OCO2 (stereo not drawn),inactive,Active,inactive,inactive,inactive,12.2,inactive,inactive,inactive,inactive,inactive,inactive,inactive,inactive,inactive,inactive,inactive,inactive,17,inactive,–
CCn1c(O)c(C(=O)CC2c3c(cc4c(c3OC)OCO4)CCN2C)c(=O)n(CC)c1=S (stereo not drawn),inactive,Active,inactive,inactive,inactive,13.5,inactive,inactive,inactive,Active,inactive,inactive,inactive,inactive,inactive,inactive,inactive,inactive,71,inactive,Activity (HEK293 [12]): Toxic; selectivity ratio [13]: 5.5; Activity (HEK293 [14]): Toxic
